The source made the active and inactive calls. The rule behind the calls is not given here.
Assays:
MGC-803 [1] = experiment: Inhibition of tubulin polymerization in human MGC-803 cells assessed as decrease in microtubule formation at 20 to 60 nmol/L by DAPI staining based microscopic analysis; format: cell-based; conditions: dose 20-60 nmol/L
Summary of the method: (§1)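 Cells cultured in RPMI-1640 with 10% FBS at 37 °C, 5% CO2, treated 48 h with 20, 40 and 60 nM; stained for β-tubulin (green) and nuclei (blue) and examined by microscopy.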

SGC-7901 [2] = experiment: Induction of apoptosis in human SGC-7901 cells assessed as late apoptotic cells at 20 nM incubated for 48 hrs by annexin V-FITC and PI staining based flow cytometry analysis (reference value: 2.4 %); format: functional
MGC-803 [3] = experiment: Induction of apoptosis in human MGC-803 cells assessed as increase in PARP cleavage at 20 to 60 nM incubated for 48 hrs by Western blot analysis; format: functional, cell-based; conditions: dose 20-60 nM
Summary of the method: (§2)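 Western blot on MGC-803 and SGC-7901 cells given 20, 40 and 60 nM compound or DMSO for 48 h. Denatured lysates were run on SDS-PAGE and transferred to PVDF, then probed with primary and secondary antibodies to detect apoptosis-related proteins.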

GES1 [4] = experiment: Cytotoxicity against human GES1 cells assessed as reduction in cell viability incubated for 48 hrs by MTT assay; format: functional, cell-based; conditions: GES1, 48 h
Summary of the method: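 MTT assay. 5,000 cells per well in RPMI-1640 with 10% FBS and penicillin/streptomycin at 37 °C, 5% CO2. Compound added 24 h after seeding and left for 48 h. MTT was then added for 4 h at 37 °C, formazan dissolved in DMSO and absorbance read at 490 nm. IC50 calculated from three independent experiments.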

[5] = Inhibition of pig brain tubulin polymerization in presence of GTP by spectrophotometric method; parameters: species or system Sus scrofa
Summary of the method: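 Tubulin purified from pig brain by three temperature-dependent assembly/disassembly cycles in PIPES pH 6.5 (100 mM), 1.0 mM MgSO4, 2.0 mM EGTA, 1.0 mM GTP, 1.0 mM 2-mercaptoethanol, then phosphocellulose chromatography. Protein mixed with compound in PEM buffer with 1 mM GTP and 5% glycerol.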

MGC-803 [6] = experiment: Induction of apoptosis in human MGC-803 cells assessed as increase in caspase-9 cleavage at 20 to 60 nM incubated for 48 hrs by Western blot analysis; format: functional, cell-based; conditions: dose 20-60 nM; summary of the method: as §2
SGC-7901 [7] = experiment: Induction of apoptosis in human SGC-7901 cells assessed as downregulation of c-IAP2 at 20 to 60 nM incubated for 48 hrs by Western blot analysis; format: functional, cell-based; conditions: dose 20-60 nM
Summary of the method: (§3)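 Cells grown in RPMI-1640 with 10% FBS, penicillin/streptomycin at 37 °C, 5% CO2. Exposure to 20, 40 or 60 nM for 48 h alongside DMSO control. Lysates denatured, resolved by SDS-PAGE, transferred to PVDF, blocked, then probed with primary and secondary antibodies.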

SGC-7901 [8] = experiment: Cytotoxicity against human SGC-7901 cells harboring SiYAP assessed as increase in cell viability at 20 to 60 nM incubated for 48 hrs by MTT assay; format: cell-based; conditions: sgc-7901, 48 h, 0.06 µM, dose 20-60 nM
MGC-803 [9] = experiment: Induction of apoptosis in human MGC-803 cells assessed as upregulation of DR5 at 20 to 60 nM incubated for 48 hrs by Western blot analysis; format: functional, cell-based; conditions: dose 20-60 nM; summary of the method: as §2
MGC-803 [10] = experiment: Inhibition of tubulin polymerization in human MGC-803 cells assessed as increase in multiple nucleus formation at 20 to 60 nmol/L by DAPI staining based microscopic analysis; format: cell-based; conditions: dose 20-60 nmol/L; summary of the method: as §1
MGC-803 [11] = experiment: Activation of Hippo signaling pathway in human […] cells assessed as downregulation of YAP at 20 to 60 nM incubated for 48 hrs by Western blot analysis; format: cell-based; conditions: filed as activator, dose 20-60 nM
Summary of the method: (§4)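 Western blot on gastric cancer cells exposed to compound or DMSO at 20, 40 and 60 nM for 48 h. Cells were lysed, then the denatured lysates were separated by SDS-PAGE and transferred to PVDF. Membranes were blocked and probed with primary and then secondary antibodies. Hippo pathway proteins were detected.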

MGC-803 [12] = experiment: Induction of cell cycle arrest in human MGC-803 cells assessed as downregulation of CDK1 at 20 to 60 nM incubated for 48 hrs by Western blot analysis; format: functional, cell-based; conditions: dose 20-60 nM; summary of the method: as §3
MGC-803 [13] = experiment: Induction of apoptosis in human MGC-803 cells assessed as fragmentation of cells at 20 to 60 nM; format: functional, cell-based; conditions: dose 20-60 nM
MGC-803 [14] = experiment: Induction of apoptosis in human MGC-803 cells assessed as late apoptotic cells at 20 nM incubated for 48 hrs by annexin V-FITC and PI staining based flow cytometry analysis (reference value: 4.1 %); format: functional
[15] = Antiproliferative activity against human SGC-7901 cells assessed as reduction in cell viability at 60 nmol/L incubated for 48 hrs by MTT assay relative to control; format: functional; conditions: SGC-7901, 48 h
Summary of the method: (§5)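 MTT viability in gastric cell lines grown in RPMI-1640 with 10% FBS at 37 °C, 5% CO2. Compound at 20, 40 and 60 nM for 48 h, starting 24 h after seeding 5,000 cells per well. MTT for 4 h, formazan dissolved in DMSO, absorbance at 490 nm. Inhibition expressed relative to control.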

GES1 [16] = experiment: Cytotoxicity against human GES1 cells assessed as reduction in cell viability at 60 nmol/L incubated for 48 hrs by MTT assay; format: functional; conditions: GES1, read-out: INH; summary of the method: as §5
SGC-7901 [17] = experiment: Induction of apoptosis in human SGC-7901 cells assessed as early apoptotic cells at 20 nM incubated for 48 hrs by annexin V-FITC and PI staining based flow cytometry analysis (reference value: 1.4 %); format: functional
SGC-7901 [18] = experiment: Activation of Hippo signaling pathway in human SGC-7901 cells assessed as decrease in c-MYC expression incubated for 48 hrs by Western blot analysis; format: cell-based; conditions: filed as activator, dose 20-60 nM; summary of the method: as §4
SGC-7901 [19] = experiment: Induction of apoptosis in human SGC-7901 cells assessed as upregulation of DR5 at 20 to 60 nM incubated for 48 hrs by Western blot analysis; format: functional, cell-based; conditions: dose 20-60 nM; summary of the method: as §3
MGC-803 [20] = experiment: Induction of cell cycle arrest in human MGC-803 cells assessed as downregulation of Cyclin B1 at 20 to 60 nM incubated for 48 hrs by Western blot analysis; format: functional, cell-based; conditions: dose 20-60 nM; summary of the method: as §3
SGC-7901 [21] = experiment: Inhibition of colony formation in human SGC-7901 cells at 20 to 60 nM incubated for 7 days by crystal violet staining based assay; format: functional, cell-based; conditions: dose 20-60 nM, time 7.0 day
Summary of the method: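 Cells maintained in RPMI-1640 with 10% FBS at 37 °C, 5% CO2; incubated with 20, 40 and 60 nM for 7 days before colony counting.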

MGC-803 [22] = experiment: Activation of Hippo signaling pathway in human […] cells assessed as decrease in Bcl-2 expression incubated for 48 hrs by Western blot analysis; format: cell-based; conditions: filed as activator, dose 20-60 nM; summary of the method: as §4
MGC-803 [23] = experiment: Induction of apoptosis in human MGC-803 cells assessed as early apoptotic cells at 20 nM incubated for 48 hrs by annexin V-FITC and PI staining based flow cytometry analysis (reference value: 2.9 %); format: functional
SGC-7901 [24] = experiment: Induction of apoptosis in human SGC-7901 cells assessed as upregulation of Bak at 20 to 60 nM incubated for 48 hrs by Western blot analysis; format: functional, cell-based; conditions: dose 20-60 nM; summary of the method: as §3
MGC-803 [25] = experiment: Induction of apoptosis in human MGC-803 cells assessed as early apoptotic cells at 40 nM incubated for 48 hrs by annexin V-FITC and PI staining based flow cytometry analysis (reference value: 2.9 %); format: functional

COc1ccc(CN(C(=O)CSc2nc3ccccc3s2)c2cc(OC)c(OC)c(OC)c2)cc1O
Activity (MGC-803 [1]): Active
Activity (SGC-7901 [2]): 4.2%
Activity (MGC-803 [3]): Active
IC50 (GES1 [4]): 249 nM
IC50 [5]: 1900 nM
Activity (MGC-803 [6]): Active
Activity (SGC-7901 [7]): Active
Activity (SGC-7901 [8]): Non-Toxic
Activity (MGC-803 [9]): Active
Activity (MGC-803 [10]): Active
Activity (MGC-803 [11]): Active
Activity (MGC-803 [12]): Active
Activity (MGC-803 [13]): Active
Activity (MGC-803 [14]): 4.1%
inhibition at 0.06 µM [15]: 63%
inhibition at 0.06 µM (GES1 [16]): < 20%
Activity (SGC-7901 [17]): 4.2%
Activity (SGC-7901 [18]): Dose-dependent effect
Activity (SGC-7901 [19]): Active
Activity (MGC-803 [20]): Active
Activity (SGC-7901 [21]): Active
Activity (MGC-803 [22]): Dose-dependent effect
Activity (MGC-803 [23]): 4.4%
Activity (SGC-7901 [24]): Active
Activity (MGC-803 [25]): 10.2%

From ChEMBL document CHEMBL4765386, “Discovery of tertiary amide derivatives incorporating benzothiazole moiety as anti-gastric cancer agents in vitro via inhibiting tubulin polymerization and activating the Hippo signaling pathway” (Eur J Med Chem, 2020)
